# Screening data as filed in PubChem BioAssay.
# Calb FLC – affects C. albicans growth with fluconazole; 300,000 tested, 0.57% active; growth inhibition, % (concentration not given with the values); C. albicans CaCi-2 (fluconazole-resistant clinical isolate) + fluconazole, Alamar Blue growth, 48 h; AID 1979;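 active means growth inhibition above about 58% in most replicates, limit read from the data, passing the limit was not always enough; inconclusive means exactly half the replicates above a set limit; inactive means most replicates below a set limit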;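 further: all wells also contain fluconazole at 8 µg/ml as a sub-toxic cotreatment; 0% = median of DMSO wells and 100% = median of geldanamycin control wells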
# Beta cell apopt – beta cell apoptosis inhibition. 300,000 tested, 0.8% active. AID 435005. protection from apoptosis, % (concentration not given with the values). INS-1E cytokine-induced death, ATP luminescence, 48 h; percent of positive-control rescue, neutral wells zero;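 active means Every replicate reaches about 75%, or at least half do and their mean reaches it too, limit read from the data; inconclusive means At least half of replicates reach the limit but their mean does not; inactive means Under half of replicates reach the limit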;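 further: 0% = cytokine-treated negative control wells and 100% = positive control rescue; higher means more ATP so stronger rescue from cytokine killing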
# HIF act – HIF pathway transcriptional activation | U2OS HRE-luciferase reporter, luminescence; normalized: DMSO 0%, desferrioxamine 100% | 300,000 tested, 0.32% active | AID 1910 | activation, % at 7.5 µM (by protocol);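 active means mean activation of at least 10% of the iron chelator positive control signal, with at least half of replicates also reaching 10%; inconclusive means mean and replicate majority disagree about reaching 10%; inactive means mean and most replicates under 10%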
# CSC inhib – cancer stem cell inhibition. cancer stem cell-like cells viability, luminescence. inhibition, % at 7.5 µM. 300,000 tested, 1.1% active. AID 2717; in the data active means inhibition above about 75%; inconclusive means no clear call, values can overlap the other calls; tested in HMLE shEcad cells
# PolyA inhibitor – yeast polyadenylation inhibition. S. cerevisiae SKY197-pL101 polyadenylation reporter, beta-gal luminescence; efflux-impaired pdr1/pdr3 knockout yeast; score 100 = 6 SD above DMSO. activity score, % at 12 µM. 300,000 tested, 0.02% active;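 active means lowest replicate activity score at least 50, where 100 means six control SD above control mean; inconclusive means lowest score under 50 but half or more replicates reach 50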;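 further: yeast exposed to compound for 9 h at 30 °C; higher score means more reporter readthrough which indicates perturbed polyadenylation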
# T cruzi inh – T. cruzi replication inhibition; inhibition, % (test concentration not listed); 300,000 tested, 1.4% active; T. cruzi beta-gal in NIH3T3, luminescence, 90 h; AID 1885;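 active means mean inhibition across valid replicates above about 55%, limit read from the data; inconclusive means mean below that limit but half or more replicates reach it; inactive means mean below it, under half of replicates reach it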;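 further: signal also drops with host cell toxicity which is not excluded here; 0% = plate median of DMSO wells and 100% = zero luminescence signal; higher percent means less beta-gal luminescence so fewer parasites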
#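 Material: NIH/3T3 host cells with β-galactosidase reporter T. cruzi; Input: 5,000 host fibroblasts per well; Medium: DMEM, 2% fetal bovine serum; Compound: 50 nL DMSO compound solution per well; Schedule: 3 h host attachment, then at least 90 h co-culture; Detection: luminescent β-galactosidase signal after 60 min lysis.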
# Numbers without * were called inactive; ? = inconclusive; / = no result given. Most compounds without a hit are left out; they make up all but 3.1% or so of the library.
SMILES,Calb FLC,Beta cell apopt,HIF act,CSC inhib,PolyA inhibitor,T cruzi inh
NC(=S)N=Nc1c(O)n(Cc2ccc(Br)cc2)c2ccccc12,-1.1,11.3,1.0,57.8,-10.6,26.1
C/C(=N\NC(=O)C(C)n1nc(C)c([N+](=O)[O-])c1C)c1ccccc1O (stereo unspecified),-12.0,91.6*,7.2,15.3,23.4,27.4
Clc1ccc(-c2ncc3ccccn23)cc1,-10.7,0.0,0.6,-2.3,-9.0,-15.9
Cc1ccc(C(CNC(=O)c2ccc(Br)o2)N2CCN(C)CC2)cc1 (stereo unspecified),0.8,-5.1,-0.7,-7.1,5.1,9.7
CCC(C)C(NC(=O)OCc1ccccc1)C(=O)NC(Cc1ccc(O)cc1)C(=O)OC (stereo unspecified),4.4,-1.8,0.4,-3.8,9.6,-6.2
O=C(Nc1ccc(Cl)cc1)/C(=C/c1cccc(O)c1)c1nc2ccccc2s1,-14.3,105.3*,-6.1,-8.3,-3.6,30.1
CN1CCN(C(=S)NC(=O)c2ccc(C(C)(C)C)cc2)CC1,0.4,-8.5,-0.2,0.1,5.5,-4.1
CC(=O)Nc1nc(C)c(-c2csc(Nc3cccc([N+](=O)[O-])c3)n2)s1,-4.9,12.7,-0.8,0.7,-5.4,54.9*
CCN(C[C@H]1N[C@@](Cc2ccccc2)(C(=O)OC)[C@H]2C(=O)N(C)C(=O)[C@@H]12)C(=O)NC(C)C,/,-2.1,/,-8.8,/,/
Oc1ccccc1N=Nc1nc(-c2ccccc2)c(-c2ccccc2)[nH]1,1.2,86.0*,220.2*,/,-5.6,63.3*
CN1CCN(CCOc2ccc(Cl)c(Cl)c2)CC1,0.4,-6.2,-0.4,34.6,20.0,55.8*
CC(C)=CCOc1c2ccoc2cc2oc(=O)ccc12,0.4,0.1,-0.4,-10.1,53.5*,3.2
CCc1cc(=S)n2c([nH]c3ccccc32)c1C#N,97.1*,-3.2,3.1,/,-17.0,-7.8
O=c1c(N=Nc2ccc(O)cc2)c(-c2ccccc2)[nH]n1-c1ccc([N+](=O)[O-])cc1,13.1,-8.7,0.4,21.3,-5.8,-4.3
COc1ccc(N(C)S(=O)(=O)c2ccc(Cl)c(C(=O)NCC(C)(C)N3CCOCC3)c2)cc1,/,6.7,/,7.6,/,/
Oc1ccc(Br)cc1/C=N/Nc1ncc(-c2ccccc2)cn1,-14.7,49.0,-0.2,34.1,-17.1,13.5
O=C(O)COc1ccc(/C=N/NC(=O)c2cn(-c3ccccc3)nc2-c2ccccc2)cc1,4.8,-1.2,0.5,26.8,-4.9,-14.0
N#CC1=C(N)N2C(=C(C#N)C1c1ccccc1)Sc1ccccc12 (stereo unspecified),11.6,-2.6,-0.5,-5.1,1.8,-5.7
COc1ccc(C2CC(c3cccs3)=NN2C(=O)CSc2nc(=O)n3ccc(C)cc3n2)cc1 (stereo unspecified),1.7,9.3,-0.1,-12.9,-8.6,36.8
COc1cccc(/C=N/Nc2nc3ccccc3n3cnnc23)c1O,-3.2,119.2*,1.9,57.3,-5.1,13.7
CCCN(Cc1nnc(-c2ccccc2Cl)o1)C(=O)c1cc([N+](=O)[O-])cc([N+](=O)[O-])c1,1.4,3.5,-0.2,-5.3,-20.9,68.2*
COc1cccc2sc(Nc3nc(-c4ccncc4)cs3)nc12,38.3,34.4,0.1,49.1,-21.3,76.3*
COC(=O)c1ccc2c(=O)n(CC3CCCO3)c(SCC(=O)Nc3ccc(OC)cc3OC)nc2c1 (stereo unspecified),-4.7,2.1,0.2,-6.1,-8.5,8.2
CC(CCN(C)C)OC(=O)c1ccc(C(C)c2ccccc2)o1 (stereo unspecified),5.3,0.4,1.6,46.5,28.2,71.6*
Cc1ccc(S(=O)(=O)Nc2cccc3cccnc23)c([N+](=O)[O-])c1,4.3,-3.1,1.5,-3.7,72.4*,15.0
SMILES,Calb FLC,Beta cell apopt,HIF act,CSC inhib,PolyA inhibitor,T cruzi inh
CCCCCCSc1nsc(NC(=O)CC(C)C)n1,-14.2,-5.8,0.4,91.0*,41.1,39.4
O=C(CCN1CCN(c2ccccc2)CC1)N/N=C/c1ccc([N+](=O)[O-])o1,-2.2,-5.7,-0.2,-8.8,-3.1,95.5*
COc1ccc(CN2CCCC(CO)(Cc3ccc(F)cc3)C2)cc1C (stereo unspecified),-18.3,/,-0.2,27.6,-1.3,57.8*
Cc1ccc2c(c1)C1CN(C)CCC1N2C(=O)c1cccc(S(=O)(=O)N2CC(C)CC(C)C2)c1 (stereo unspecified),8.4,-11.2,-0.5,12.7,21.9,80.5*
O=C(Cn1cc([N+](=O)[O-])cn1)NCc1cc2ccccc2[nH]1,-1.0,-1.2,-0.6,-8.2,-13.7,-21.7
COc1cccc(/C=N/Nc2nc(Nc3ccccc3)nc(-n3nc(C)cc3C)n2)c1O,4.5,135.0*,1.8,46.5,-102.5,45.1
Cc1cccc(OCC(=O)Nc2ccccc2N2CCCC2)c1C,-0.4,-3.1,-0.1,79.9*,12.7,28.1
CCN1CCc2c(C#N)c(NCc3ccccc3)nc(N(CC)CC)c2C1,-16.3,-2.7,-0.4,9.6,-13.8,81.7*
C/C(Cl)=C\Cn1c(O)c(N=NC(N)=S)c2cc(Br)ccc21,?,29.9,-0.2,/,-27.3,76.7*
O=C(CCc1nnc2n(Cc3ccc(F)cc3)c(=O)c3ccccc3n12)N1CCN(c2ccccn2)CC1,1.1,2.5,-0.5,-21.0,-5.7,16.2
Cc1noc(C)c1S(=O)(=O)NCc1ccc(CN(C)C)cc1,/,-3.7,/,-4.9,/,/
O=C1S/C(=C\c2ccccc2)C(=O)N1CC(O)Cn1c2ccccc2c2ccccc21 (stereo unspecified),-0.7,-1.3,-0.8,37.5,-1.7,57.9*
O=C(c1cc(-c2ccccc2)n[nH]1)N1CCc2c([nH]c3ccccc23)C1c1ccccn1 (stereo unspecified),97.8*,-2.4,-0.1,-3.3,29.6,29.1
O=C(NCCCN1CCOCC1)c1ccc2nc(Cc3ccccc3F)oc2c1,2.2,-6.0,1.2,-10.1,-0.1,5.2
NC(=S)n1[nH]c(-c2ccccc2)c(N=Nc2ccccc2C(=O)N2CCOCC2)c1=O,100.3*,6.9,-0.1,-10.1,-3.5,1.5
O=C(c1ccco1)N1CCN(c2c([N+](=O)[O-])nn(-c3cccc(Cl)c3)[n+]2[O-])CC1,1.0,10.9,-0.4,-3.1,-13.2,40.1
Nc1[nH]n(-c2ccccc2)c(=O)c1N=Nc1ccc2c(c1)OCCO2,-0.6,-2.8,1.0,7.6,-4.0,24.2
O=[N+]([O-])c1ccccc1S(=O)(=O)N(CC1CO1)c1ccccc1 (stereo unspecified),7.3,-0.4,-0.2,-1.3,-1.8,-23.6
NC(=O)Cn1cnc2nc3n(c2c1=O)CCC3,-3.1,-0.1,2.1,-4.5,1.6,-12.8
COc1cccc(-c2sc3ccc(OC)cc3c2C#CCCO)c1,/,-5.6,/,116.2*,/,/
O=C(CCCN1C(=O)c2ccccc2C1=O)NCc1cccnc1,14.1,0.8,0.4,-6.9,-11.1,3.3
COc1cccc(/C=C/C(=O)c2ccc(NS(=O)(=O)c3ccc(C)cc3)cc2)c1,?,4.4,0.2,81.4*,-8.4,10.1
CC1=NN(c2nc(-c3ccc(Cl)cc3)cs2)C(=O)C1,0.6,-4.7,-1.1,123.2*,11.2,-10.8
COc1ccc(N2CC(C(=O)N/N=C/c3cc([N+](=O)[O-])ccc3O)CC2=O)cc1 (stereo unspecified),-1.9,-2.9,0.8,-1.8,-9.0,-9.3
